Screens from PubChem.
Vif inh: blocks HIV Vif function; HEK293T cells, Vif self-association by quenched fluorescence, imaging, 24 h; inhibition, % at 7.49 µM; 340,000 tested, 0.35% active; in the data active = inhibition above about 50%, passing the limit was not always enough
SMARCA2 activ: activators of SMARCA2 function; activation, % at 9.1 µM; MG213 cells, MMTV-luciferase reporter, dexamethasone, overnight; 370,000 tested, 1% active; AID 652017; in the data active = activation above about 7.8%;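 also: 0% = vehicle wells and 100% = reference activator wells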
SR-BI HDL uptake: blocks mouse SR-BI lipid uptake from DiI-HDL; Q61009; ldlA[mSR-BI] CHO cells, DiI-HDL uptake fluorescence, 3 h; inhibition, % at 12.5 µM; 320,000 tested, 0.96% active; AID 488896;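 active = mean replicate inhibition of at least 70% and a set share of replicates each scoring 70 or more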;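 also: 0% = median of neutral control wells and 100% = median of positive control wells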
Target sequence (Q61009 whole entry, looked up): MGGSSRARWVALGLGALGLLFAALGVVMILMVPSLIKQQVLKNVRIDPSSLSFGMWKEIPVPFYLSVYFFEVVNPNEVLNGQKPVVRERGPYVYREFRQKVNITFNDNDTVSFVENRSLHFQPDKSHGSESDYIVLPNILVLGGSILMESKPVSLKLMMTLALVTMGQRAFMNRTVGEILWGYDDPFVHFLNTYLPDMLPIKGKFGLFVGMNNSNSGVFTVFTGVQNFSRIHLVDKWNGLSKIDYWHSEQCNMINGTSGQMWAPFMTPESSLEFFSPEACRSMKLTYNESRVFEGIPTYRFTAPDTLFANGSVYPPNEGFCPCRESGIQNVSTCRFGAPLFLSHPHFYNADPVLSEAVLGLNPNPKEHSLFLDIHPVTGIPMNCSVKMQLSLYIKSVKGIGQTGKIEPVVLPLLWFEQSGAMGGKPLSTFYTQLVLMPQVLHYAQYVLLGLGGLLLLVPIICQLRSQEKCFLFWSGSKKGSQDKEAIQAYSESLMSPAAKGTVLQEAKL
SR-BI uptake up: enhances SR-BI lipid uptake from DiI-HDL; CHO ldlA[mSR-BI] cells, DiI-HDL uptake fluorescence, 3 h; 100 = double the neutral-control signal; activation, % at 12.5 µM; 320,000 tested, 0.096% active; AID 504775;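 active = mean replicate activation of at least 60% and every replicate at or above 60%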;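 also: 0% = median plate neutral-control signal and 100% = twice that signal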
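Assay system: LDL receptor-deficient CHO ldlA cells overexpressing murine SR-BI / Medium: BSA-supplemented, HEPES-buffered Ham's F12, pH 7.4 / Probe or stimulus: DiI-labelled HDL at 10 µg/mL final / Timing: compound with DiI-HDL co-incubation, 3 h at 37 °C / Technique: bottom-read cell fluorescence after medium removal, ex 550/em 595 nm / Measure: HDL uptake via cellular fluorescence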
TAG inh: triacylglycerol accumulation inhibition | H9c2 cells, Nile Red lipid (TAG) fluorescence; cells loaded with 200 µM oleic acid | inhibition, % at 12.5 µM | 230,000 tested, 0.66% active | AID 651582;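 active = pattern-corrected inhibition of lipid staining of at least 50% with the nuclear-stain viability signal not falling by more than 50%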;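 also: 0% = DMSO wells and 100% = triacsin C control wells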
TAG conf: triacylglycerol accumulation inhibition, confirmation; 990 tested, 71% active; H9c2 lipid accumulation, Nile Red fluorescence; cells loaded with 200 µM oleic acid; inhibition, % at 12.5 µM; shares compounds with TAG inh;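 active = mean inhibition across replicates of 40% or more; inactive = mean inhibition below 40%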;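 also: plate controls were DMSO only wells for no effect and Triacsin C treated wells for full effect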
* = called active by the depositor; · = not tested or not shown. A selection: hits, their analogues and other compounds. The true share with any hit is near 2.5%.

SMILES	Vif inh	SMARCA2 activ	SR-BI HDL uptake	SR-BI uptake up	TAG inh	TAG conf
O=[N+]([O-])c1cccc(COc2cccc(CO)c2)c1	-4	-1	4	-4	-4	·
C/C(=N\Nc1cc(N2CCOCC2)nc(C)n1)c1ccc(F)cc1	1	-4	-5	5	52*	38
CCOC(=O)[C@@]12CCCC3=C1N(CCC3)C(=O)[C@H]2CC(=O)NCc1ccc(OC)c(OC)c1	·	-3	·	·	·	·
S=c1[nH]nc(CNc2ccc(Cl)cc2)n1Cc1ccccc1	-1	-2	-3	3	1	·
CN(CCc1ccccc1)C1CCCN(S(=O)(=O)N(C)C)C1 (stereo not given)	2	-3	-9	9	-1	·
Cc1ccc2nc3n(c(=O)c2c1)-c1ccccc1C(=O)NC3CC(C)C (stereo not given)	·	-3	·	·	·	·
CC(C)n1cc(/C=C2/NC(=O)N(c3cccc(Cl)c3)C2=O)c2ccccc21	-1	1	66	-66	55*	23
c1ccc(COc2ncnc3c2ncn3CCCNC2CCN(Cc3ccccc3)CC2)cc1	-4	-6	·	·	63*	35
COc1ccc(CN(C)C[C@@H]2OCCCC[C@H](C)Oc3ccc(NC(=O)Nc4ccc(F)cc4)cc3C(=O)N([C@H](C)CO)C[C@H]2C)cc1	0	0	·	·	63*	47*
COc1ccc(-n2c(COc3ccc(Cl)cc3)nnc2SCC(=O)c2ccc(-c3ccccc3)cc2)cc1	·	-6	·	·	·	·
CCC(=O)Nc1c(-c2ccc(OC)cc2)c(=O)c2ccccc2n1C	10	-2	-13	13	61*	4
CC(C)(C)NC(=O)C(c1ccc(-c2ccccc2)cc1)N(C[C@H]1CC[C@@H]([C@@H]2CC[C@H](CO)O2)O1)C(=O)c1ccc(-c2ccccc2)cc1 (stereo not given in full)	·	·	22	-22	60*	67*
COc1ccc(CNC(=O)/C=C/c2ccc(OCCCF)cc2)cc1	10	0	7	-7	56*	31
c1ccc(C2Nc3ccccc3-c3nc4ccccc4n32)cc1 (stereo not given)	0	4	13	-13	25	·
CCn1c(SCC(=O)NCc2ccccc2)nnc1-c1cccnc1	-6	-5	-6	6	·	·
CCCCS(=O)(=O)/C=C\C1C2C=CC(C2)C1S(=O)(=O)CCCC (stereo not given)	0	1	-5	5	-12	·
c1ccc(-c2nc(N3CCOCC3)cc(N3CCOCC3)n2)cc1	-4	-2	39	-39	51*	54*
CCCCNC(=O)Nc1ccc(C2SCCS2)cc1	·	-3	-4	4	57*	-9
CCCn1nc2cc(C(=O)NC3CCCc4ccccc43)ccc2c1OCC (stereo not given)	-3	1	65	-65	4	·
Cc1ccc(/C=N/NC(=O)Cc2c[nH]c3ccccc23)c(C)c1	-13	-4	24	-24	54*	44*
COc1cccc(-c2cc(C(=O)Nc3ccc(N(C)C(C)=O)cc3)c3cc(Br)ccc3n2)c1	-8	-2	57	-57	50*	57*
CN(C)CCNC(=O)C(=O)Nc1ccc2c(c1)N(S(=O)(=O)c1cccs1)CCC2	-9	-1	-20	20	54*	54*
Nc1[nH]c(C(=O)c2ccc(Br)cc2)c(-c2c(F)cccc2F)c1C(=O)NCCc1c[nH]c2ccccc12	·	-3	·	·	·	·
Cc1ccc(/C=N/NC(=O)c2c(C)nc3ccc(Br)cn23)cc1	27	-2	-10	10	56*	58*
C#CCN1CC(COc2ccccc2)Oc2cccc(Oc3ccc(C(C)C)cc3)c2S1(=O)=O (stereo not given)	·	-2	·	·	·	·
SMILES	Vif inh	SMARCA2 activ	SR-BI HDL uptake	SR-BI uptake up	TAG inh	TAG conf
CCOc1ccc2nc(-c3ccccc3)nc(SCC(=O)Nc3ncc(C)s3)c2c1	4	2	20	-20	83*	81*
CCN(CC)CCCNc1nc2cc(OC)c(OC)cc2c2nc(-c3ccccc3)nn12	0	4	-17	17	61*	36
Oc1ccccc1C1OCC2(CO1)COC(c1ccccc1O)OC2 (stereo not given)	12	0	-36	36	·	·
COc1ccc(C(C(=O)NC(C)(C)C)N(CC2CCCO2)C(=O)CCC(=O)Nc2cc(C)on2)cc1 (stereo not given)	·	-1	-20	20	50*	32
COc1ccc(C(N)=S)cc1	2	-1	-16	16	·	·
CC1CCN(C(=O)c2ncn3c2C(=O)NC[C@H]3C)CC1	·	-6	·	·	·	·
CC(C)CNC(=O)OCc1cn(Cc2cccc(F)c2F)nn1	·	1	·	·	·	·
CC1(C)Cc2cccc(OCC(=O)Nc3ccc(OCC(N)=O)cc3)c2O1	12	2	19	-19	66*	-18
CCc1nnc(NC(=O)c2cc3c(s2)CCCCC3)s1	27	2	-8	8	50*	12
COc1ccc(NC(=O)C2(C)Cc3c(-c4ccc5c(c4)OCO5)ccnc3O2)cn1 (stereo not given)	9	-5	·	·	52*	53*
COCCCNC(=O)C(=O)Nc1ccc2c(c1)N(S(=O)(=O)c1cccs1)CCC2	7	-3	25	-25	54*	61*
COc1cc(NC(=O)c2cc([N+](=O)[O-])ccc2NC(=O)CN2CCN(c3ccccn3)CC2)cc(OC)c1	-11	-1	17	-17	60*	79*
COc1cc2nc(NCCCN3CCN(C)CC3)n3nc(-c4ccccc4)nc3c2cc1OC	·	-3	-1	1	61*	41*
Cc1ccc(N2Cc3ccccc3OC(C)C2=O)cc1 (stereo not given)	·	4	1	-1	-12	·
Nc1ccccc1Nc1cccc(C(F)(F)F)c1	11	1	4	-4	68*	74*
CS(=O)(=O)Oc1ccc2c(c1)O/C(=C\C=C\c1ccccc1)C2=O	-3	-2	6	11	54*	3
COc1ccc(NS(=O)(=O)c2cc(C)ccc2NC(=O)c2cc(C)oc2C)cc1	22	-3	36	-36	62*	79*
COc1ccc(C(=O)N2CCCC(Nc3ccc(C(C)C)cc3)C2)c(OC)n1 (stereo not given)	1	3	1	-1	-3	·
CCOC(=O)c1cc(CC)sc1NC(=O)c1cc([N+](=O)[O-])ccc1N1CCOCC1	5	-1	13	-13	91*	60*
COC(=O)[C@]12C[C@H](CC(=O)N3CCOCC3)C(=O)N(CCc3ccc(OC)c(OC)c3)C1=C[C@H](C(C)(C)C)O[C@@H]2C	·	-4	·	·	·	·
